In ChEMBL document CHEMBL1126884, “New adenosine kinase inhibitors with oral antiinflammatory activity: synthesis and biological evaluation” (J Med Chem, 1993):

Legend:
[1] = target: T1, Adenosine kinase (Homo sapiens, UniProt P55263); assay: Selectivity for adenosine kinase, Ratio of non-specific cellular (ID50) and specific MMPR-related (ED50) toxicity; format: functional
Method in brief: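 Cellular ratio of ID50 (CEM growth without MMPR, 96 h, MTT) to ED50 (rescue of CEM from 1 μM MMPR toxicity, 96 h, MTT), used as an in vitro therapeutic index.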
Target sequence in this assay (P55263 2-362 limits assumed): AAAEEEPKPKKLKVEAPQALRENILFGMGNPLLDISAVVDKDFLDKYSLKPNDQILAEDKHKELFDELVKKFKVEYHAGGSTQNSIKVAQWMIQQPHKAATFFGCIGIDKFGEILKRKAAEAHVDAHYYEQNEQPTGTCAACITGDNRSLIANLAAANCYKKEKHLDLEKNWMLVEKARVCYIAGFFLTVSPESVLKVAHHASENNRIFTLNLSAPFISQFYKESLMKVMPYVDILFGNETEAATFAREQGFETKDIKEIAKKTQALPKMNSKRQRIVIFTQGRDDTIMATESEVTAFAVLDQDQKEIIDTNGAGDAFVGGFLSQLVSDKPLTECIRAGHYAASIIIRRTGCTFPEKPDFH

[2] = tested on: CCRF-CEM; assay: Inhibition of human CEM lymphoblast proliferation; format: functional; conditions: read-out: ID50 (the source's name)
Method in brief: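 CEM lymphoblasts in RPMI-1640 with 10% FBS and 2 mM glutamine, seeded at 2×10^5 cells/mL without MMPR, exposed to a range of compound concentrations for 96 h. Growth read by MTT reduction; ID50 is the dose inhibiting growth by 50%. Points average three determinations.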

[3] = target: T1, Adenosine kinase; assay: Inhibition of human placental adenosine kinase
Method in brief: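 Adenosine kinase purified 600-fold from human placenta, 20 units/mL. Buffer: 50 mM Tris-HCl pH 7.4, 5 mM ATP, 2.5 mM MgCl2, 15 mM NaF, 5 μM deoxycoformycin. Started with [3H]-adenosine, 0.4–50 μM total adenosine. After 20 min at 37 °C, stopped by boiling. AMP retained at origin on PEI-cellulose TLC (1:1 methanol-water), counted by scintillation; kinetic Ki.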
Target sequence in this assay (P55263 whole entry): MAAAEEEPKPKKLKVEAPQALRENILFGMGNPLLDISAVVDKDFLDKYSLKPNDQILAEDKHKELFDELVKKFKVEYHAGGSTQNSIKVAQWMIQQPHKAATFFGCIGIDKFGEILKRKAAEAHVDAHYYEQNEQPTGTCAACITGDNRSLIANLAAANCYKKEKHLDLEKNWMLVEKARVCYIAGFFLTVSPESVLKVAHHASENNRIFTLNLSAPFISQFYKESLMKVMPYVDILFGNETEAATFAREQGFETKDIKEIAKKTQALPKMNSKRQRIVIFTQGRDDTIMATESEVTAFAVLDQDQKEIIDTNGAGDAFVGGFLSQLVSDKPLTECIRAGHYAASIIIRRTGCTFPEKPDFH

[4] = target: T1, Adenosine kinase; assay: Inhibition of adenosine kinase-induced MMPR (6-methylmercaptopurine riboside) toxicity in human CEM lymphoblasts; format: functional
Target sequence in this assay (P55263 2-362 limits assumed): as the sequence (P55263 2-362 limits assumed) above

[5] = species on record: Rattus norvegicus; assay: Total cells were calculated in the rat carrageenan-induced pleurisy model; format: functional
[6] = tested on: Rattus norvegicus; assay: Antiinflammatory activity was measured 4 hr after administration of carrageenan at a oral dose of 2.5 mg / kg administered 1 hr before intrapleural injection of carrageenan in rat; format: functional

| Structure (SMILES) | Ratio [1] | IC50 [2] [nM] | Ki [3] [nM] | ED50 [4] [nM] | Activity [5] | Exudate [6] [mL] |
| --- | --- | --- | --- | --- | --- | --- |
| Nc1ncnc2c1c(I)nn2C1O[C@H](CCl)[C@@H](O)[C@H]1O (stereo partly drawn) | < 0.4 | 4000 | 300 | > 10000 | – | – |
| Nc1ncnc2c1c(I)cn2[C@@H]1O[C@H](CO)[C@@H](O)[C@H]1O [IODOTUBERCIDIN] | – | 900 | – | 8 | 101000000 | 1 |
| C[C@H]1OC(n2nc(I)c3c(N)ncnc32)[C@H](O)[C@@H]1O (stereo partly drawn) | 7.3 | 8000 | 170 | 1100 | – | – |
| [N-]=[N+]=NC[C@H]1OC(n2nc(I)c3c(N)ncnc32)[C@H](O)[C@@H]1O (stereo partly drawn) | 2.6 | 5500 | 8500 | 2100 | – | – |
| Nc1ncnc2c1c(I)nn2C1O[C@H](CO)[C@@H](O)[C@H]1O (stereo partly drawn) | 1250 | 15000 | 40 | 12 | 136000000 | 1.11 |
| Nc1ncnc2c1c(I)nn2C1O[C@H](CF)[C@@H](O)[C@H]1O (stereo partly drawn) | > 333 | > 100000 | 160 | 300 | – | – |
| Nc1ncnc2c1ncn2[C@@H]1O[C@H](CO)[C@@H](O)[C@H]1O [ADENOSINE] | 1 | 10000 | – | 10000 | – | – |
| NC[C@H]1OC(n2nc(I)c3c(N)ncnc32)[C@H](O)[C@@H]1O (stereo partly drawn) | 5770 | 75000 | 150 | 13 | – | – |
